Data from ChEMBL document CHEMBL1949609, “Synthesis and biological evaluation of novel sinomenine derivatives as anti-inflammatory agents” (Eur J Med Chem, 2012).
Active and inactive are the calls of the source. No cut-off for these calls is given here.

Assays:
[1] = test system: RAW264.7; assay: Antiinflammatory activity in mouse RAW264.7 cells assessed as inhibition of LPS-induced TNFalpha production at 10 uM after 6 to 24 hrs by ELISA; assay type: functional, cell-based
Procedure, shortened: (§1)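 RAW264.7 cells (DMEM, 5% FBS, 37 °C, 5% CO2) were exposed to compound at 10 µM plus LPS 500 ng/mL at the same time, with 0.1% DMSO final. Supernatant TNF-α and IL-6 were measured by ELISA at 6, 12 and 24 h.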

[2] = test system: RAW264.7; assay: Cytotoxicity against mouse RAW264.7 cells after 24 hrs by MTT assay; assay type: cell-based; conditions: RAW264.7, 24 h
Procedure, shortened: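 Growth of non-LPS RAW264.7 cells was measured by MTT after 24 h with compound: MTT for 4 h, formazan dissolved in DMSO, OD570. Untreated cells were set as 100% viability. IC50 is the concentration giving 50% growth inhibition.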

[3] = test system: RAW264.7; assay: Antiinflammatory activity in mouse RAW264.7 cells assessed as inhibition of LPS-induced nitric oxide production after 24 hrs by Griess method; assay type: functional, cell-based; conditions: RAW264.7, 24 h
Procedure, shortened: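 Cells were treated with compound (0.5–100 µM; 0.1% DMSO final) and LPS 500 ng/mL together for 24 h. Nitrite in the medium was read with Griess reagent (10 min, room temperature, dark) at OD540. IC50 comes from three separate experiments, each in triplicate.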

[4] = test system: RAW264.7; assay: Antiinflammatory activity in mouse RAW264.7 cells assessed as inhibition of LPS-induced IL-6 production at 10 uM after 6 to 24 hrs by ELISA; assay type: functional, cell-based; procedure, shortened: as §1
[5] = test system: RAW264.7; assay: Antiinflammatory activity in mouse RAW264.7 cells assessed as inhibition of LPS-induced TNFalpha production at 10 uM after 6 hrs by ELISA (reference value: 2646.1 +/- 499.8 pg/ml); assay type: functional; procedure, shortened: as §1
[6] = biological target: Transcription factor p65 (Mus musculus) (UniProt Q04207); assay: Inhibition of NF-kappaB subunit p65 DNA binding activity in LPS-stimulated mouse RAW264.7 cells at 20 uM after 24 hrs by luciferase reporter gene assay; assay type: cell-based
[7] = test system: Mus musculus; assay: Antiinflammatory activity in BALB/c mouse assessed as decrease in LPS-induced serum TNFalpha level at 15 mg/kg, ip QD administered 3 days prior to LPS challenge measured after 3 hrs by ELISA; assay type: functional, organism-based; design: dose 15 mg/kg
Procedure, shortened: (§2)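 Balb/c mice were dosed i.p. at 15 mg/kg daily for 3 days (olive oil vehicle) before LPS 20 mg/kg i.p. Blood was drawn 3 h after LPS, and serum TNF-α and IL-6 were measured by ELISA. n = 6.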

[8] = biological target: T1, Mitogen-activated protein kinase 1 and 3 (ERK2 and ERK1) (Mus musculus) (UniProt P63085+Q63844); assay: […] of LPS-induced Erk1/2 phosphorylation in mouse RAW264.7 cells at 10 uM after 4 to 6 hrs by Western blot analysis; assay type: cell-based
Procedure, shortened: (§3)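 Cells were given compound at 10 µM with LPS 500 ng/mL and lysed (Triton X-100 buffer) at 2, 4 and 6 h. Protein was quantified by BCA, run on 10% SDS-PAGE and transferred to PVDF. Blots were probed for total and phosphorylated JNK, ERK1/2, p38, NF-κB p65 and IκBα.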

[9] = test system: RAW264.7; assay: Antiinflammatory activity in mouse RAW264.7 cells assessed as inhibition of LPS-induced TNFalpha production at 10 uM after 12 hrs by ELISA (reference value: 4126.8 +/- 282 pg/ml); assay type: functional; procedure, shortened: as §1
[10] = test system: RAW264.7; assay: Antiinflammatory activity in mouse RAW264.7 cells assessed as inhibition of LPS-induced IL-6 production at 10 uM after 12 hrs by ELISA (reference value: 2145.1 +/- 368.7 pg/ml); assay type: functional; procedure, shortened: as §1
[11] = test system: RAW264.7; assay: Antiinflammatory activity in mouse RAW264.7 cells assessed as inhibition of LPS-induced IL-6 production at 10 uM after 24 hrs by ELISA (reference value: 13412 +/- 1167.6 pg/ml); assay type: functional; procedure, shortened: as §1
[12] = biological target: MAP kinase p38 (Mus musculus) (UniProt P47811+O08911+Q9WUI1+Q9Z1B7); assay: Inhibition of LPS-induced MAPK p38 phosphorylation in mouse RAW264.7 cells at 10 uM after 4 to 6 hrs by Western blot analysis; assay type: cell-based; procedure, shortened: as §3
[13] = test system: RAW264.7; assay: Antiinflammatory activity in mouse RAW264.7 cells assessed as inhibition of LPS-induced TNFalpha production at 10 uM after 24 hrs by ELISA (reference value: 10124 +/- 1137.2 pg/ml); assay type: functional; procedure, shortened: as §1
[14] = test system: Mus musculus; assay: Antiinflammatory activity in BALB/c mouse assessed as decrease in LPS-induced serum IL-6 level at 15 mg/kg, ip QD administered 3 days prior to LPS challenge measured after 3 hrs by ELISA; assay type: functional, organism-based; design: dose 15 mg/kg; procedure, shortened: as §2
[15] = test system: RAW264.7; assay: Inhibition of MAPK-mediated NFkappa B subunit p65 phosphorylation in LPS-stimulated mouse RAW264.7 cells at 10 uM at 6 hrs by Western blot analysis; assay type: cell-based; procedure, shortened: as §3
[16] = test system: Mus musculus; assay: Antiinflammatory activity in BALB/c mouse assessed as increase in survival rate at 15 mg/kg, ip QD administered 3 days prior to LPS challenge measured after 3 hrs (reference value: 10%); assay type: functional; conditions: route intraperitoneal
[17] = biological target: T2, NF-kappa-B inhibitor alpha (Mus musculus) (UniProt Q9Z1E3); assay: Inhibition of LPS-induced IkappaBalpha phosphorylation in mouse RAW264.7 cells at 10 uM at 6 hrs by Western blot analysis; assay type: cell-based; procedure, shortened: as §3
T2 sequence (whole entry): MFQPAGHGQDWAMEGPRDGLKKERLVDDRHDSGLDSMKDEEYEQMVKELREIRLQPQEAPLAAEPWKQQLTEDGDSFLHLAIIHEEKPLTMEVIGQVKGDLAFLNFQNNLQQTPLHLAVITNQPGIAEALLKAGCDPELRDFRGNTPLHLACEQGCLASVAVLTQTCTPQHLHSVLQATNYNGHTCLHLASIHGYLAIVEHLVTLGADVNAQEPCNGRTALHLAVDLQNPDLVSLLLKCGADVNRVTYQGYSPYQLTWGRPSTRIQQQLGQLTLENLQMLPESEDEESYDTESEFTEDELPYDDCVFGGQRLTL

[18] = test system: RAW264.7; assay: Inhibition of LPS-induced JNK phosphorylation in mouse RAW264.7 cells at 10 uM after 4 to 6 hrs by Western blot analysis; assay type: cell-based; procedure, shortened: as §3
[19] = biological target: Transcription factor p65 (Mus musculus) (UniProt Q04207); assay: Inhibition of NF-kappaB subunit p65 DNA binding activity in LPS-stimulated mouse RAW264.7 cells at 10 uM after 24 hrs by luciferase reporter gene assay; assay type: cell-based
[20] = test system: RAW264.7; assay: Antiinflammatory activity in mouse RAW264.7 cells assessed as inhibition of LPS-induced IL-6 production at 10 uM after 6 hrs by ELISA (reference value: 1046.1 +/- 111.2 pg/ml); assay type: functional; procedure, shortened: as §1
[21] = biological target: T2, NF-kappa-B inhibitor alpha (Mus musculus); assay: Inhibition of IKappaBalpha degradation in LPS-stimulated mouse RAW264.7 cells at 10 uM at 4 to 6 hrs by Western blot analysis; assay type: cell-based; procedure, shortened: as §3
[22] = biological target: Transcription factor p65 (Mus musculus) (UniProt Q04207); assay: Inhibition of NF-kappaB subunit p65 DNA binding activity in LPS-stimulated mouse RAW264.7 cells at 10 uM after 20 mins by electrophoretic mobility shift assay; assay type: cell-based
Procedure, shortened: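 Nuclear extract (5 µg) was incubated with a biotin-labelled NF-κB consensus probe for 20 min at room temperature. Complexes were resolved on a 6% native gel in 0.5× TBE at 4 °C, then transferred to nylon and detected by chemiluminescence. Specificity was checked by 100-fold unlabelled competitor and p65 antibody supershift.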

[23] = test system: Mus musculus; assay: Antiinflammatory activity in BALB/c mouse assessed as decrease in LPS-induced mortality at 15 mg/kg, ip QD administered 3 days prior to LPS challenge; assay type: functional, organism-based; design: dose 15 mg/kg
Procedure, shortened: (§4)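 Balb/c mice (~20 g), 10 per group, given compound in olive oil at 15 mg/kg i.p. once daily for 3 days, then LPS 20 mg/kg i.p. Cumulative survival was followed after LPS and analysed by Kaplan–Meier against LPS-only mice.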

[24] = biological target: Transcription factor p65 (Mus musculus) (UniProt Q04207); assay: Inhibition of NF-kappaB subunit p65 DNA binding activity in LPS-stimulated mouse RAW264.7 cells at 5 to 20 uM by luciferase reporter gene assay; assay type: cell-based
[25] = biological target: Transcription factor p65 (Mus musculus) (UniProt Q04207); assay: Inhibition of NF-kappaB subunit p65 DNA binding activity in LPS-stimulated mouse RAW264.7 cells at 5 to 20 uM by electrophoretic mobility shift assay; assay type: cell-based
[26] = biological target: T2, NF-kappa-B inhibitor alpha (Mus musculus); assay: Inhibition of LPS-induced IkappaBalpha phosphorylation in mouse RAW264.7 cells at 10 uM after 4 to 6 hrs by Western blot analysis; assay type: cell-based; procedure, shortened: as §3
[27] = test system: Mus musculus; assay: Antiinflammatory activity in BALB/c mouse assessed as increase in survival rate at 15 mg/kg, ip QD administered 3 days prior to LPS challenge measured after 19 hrs; assay type: functional; conditions: route intraperitoneal; procedure, shortened: as §4
[28] = biological target: T2, NF-kappa-B inhibitor alpha (Mus musculus); assay: Inhibition of IKappaBalpha degradation in LPS-stimulated mouse RAW264.7 cells at 10 uM by Western blot analysis; assay type: cell-based; procedure, shortened: as §3
[29] = biological target: T1, Mitogen-activated protein kinase 1 and 3 (ERK2 and ERK1) (Mus musculus); assay: Inhibition of LPS-induced Erk1/2 phosphorylation in mouse RAW264.7 cells at 10 uM after 4 to 6 hrs by Western blot analysis; assay type: cell-based; procedure, shortened: as §3
[30] = test system: RAW264.7; assay: Inhibition of MAPK-mediated NFkappa B subunit p65 phosphorylation in LPS-stimulated mouse RAW264.7 cells at 10 uM after 4 to 6 hrs by Western blot analysis; assay type: cell-based; procedure, shortened: as §3
[31] = biological target: T2, NF-kappa-B inhibitor alpha (Mus musculus); assay: Inhibition of LPS-induced IkappaBalpha phosphorylation in mouse RAW264.7 cells at 10 uM at 4 hrs by Western blot analysis; assay type: cell-based; procedure, shortened: as §3

Chain of Transcription factor p65 (Mus musculus) (Q04207 whole entry): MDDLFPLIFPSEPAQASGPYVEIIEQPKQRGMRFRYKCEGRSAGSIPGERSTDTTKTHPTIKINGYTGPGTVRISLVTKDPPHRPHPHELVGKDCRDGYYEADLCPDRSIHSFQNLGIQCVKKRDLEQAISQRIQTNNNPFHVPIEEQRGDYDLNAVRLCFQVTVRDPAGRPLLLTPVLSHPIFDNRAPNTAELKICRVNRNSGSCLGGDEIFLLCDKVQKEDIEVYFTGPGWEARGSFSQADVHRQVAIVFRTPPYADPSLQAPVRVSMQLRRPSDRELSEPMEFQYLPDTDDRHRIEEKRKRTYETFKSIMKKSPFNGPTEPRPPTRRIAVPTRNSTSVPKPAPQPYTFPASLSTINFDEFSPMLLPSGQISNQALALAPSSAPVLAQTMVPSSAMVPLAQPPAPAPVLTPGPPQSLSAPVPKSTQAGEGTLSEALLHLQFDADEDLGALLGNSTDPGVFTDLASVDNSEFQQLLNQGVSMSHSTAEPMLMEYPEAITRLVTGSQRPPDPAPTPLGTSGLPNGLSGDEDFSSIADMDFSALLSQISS
T1 sequence (P63085 whole entry, looked up): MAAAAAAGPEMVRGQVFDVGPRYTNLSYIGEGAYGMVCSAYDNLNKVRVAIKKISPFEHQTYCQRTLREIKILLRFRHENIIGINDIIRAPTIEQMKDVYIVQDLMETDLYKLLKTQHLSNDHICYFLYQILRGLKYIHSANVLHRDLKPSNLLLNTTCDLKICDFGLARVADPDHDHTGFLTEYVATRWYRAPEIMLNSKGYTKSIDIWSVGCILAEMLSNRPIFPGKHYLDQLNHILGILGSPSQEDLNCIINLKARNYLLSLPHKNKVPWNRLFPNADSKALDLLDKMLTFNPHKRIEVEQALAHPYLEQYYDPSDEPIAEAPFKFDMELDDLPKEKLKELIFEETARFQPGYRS
T1 sequence (Q63844 whole entry, looked up): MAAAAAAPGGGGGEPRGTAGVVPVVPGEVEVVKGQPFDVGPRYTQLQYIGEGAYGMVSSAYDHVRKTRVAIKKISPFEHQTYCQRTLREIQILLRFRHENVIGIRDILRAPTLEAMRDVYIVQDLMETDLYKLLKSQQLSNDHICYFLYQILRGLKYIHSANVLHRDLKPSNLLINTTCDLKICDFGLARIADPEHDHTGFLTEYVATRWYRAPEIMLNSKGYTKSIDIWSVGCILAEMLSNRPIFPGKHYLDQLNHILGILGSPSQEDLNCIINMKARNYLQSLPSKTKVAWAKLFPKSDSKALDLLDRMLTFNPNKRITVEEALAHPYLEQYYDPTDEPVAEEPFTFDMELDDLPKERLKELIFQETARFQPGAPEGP

| Structure (SMILES) | IC50 [2] [µM] | IC50 [3] [µM] | Activity [5] [pg/mL] | Activity [7] | Activity [9] [pg/mL] | Activity [10] [pg/mL] | Activity [11] [pg/mL] | inhibition [12] | Activity [13] [pg/mL] | Activity [14] | survival at 15 mg/kg [16] [%] | inhibition [18] | Activity [20] [pg/mL] | other results |
| --- | --- | --- | --- | --- | --- | --- | --- | --- | --- | --- | --- | --- | --- | --- |
| COC1=C[C@@H]2[C@@H]3Cc4ccc(OC)c(O)c4[C@]2(CCN3C)CC1=O [SINOMENINE] | > 200 | > 200 | – | – | – | – | – | – | – | – | – | – | – | inhibition [1]: inactive; inhibition [4]: inactive |
| COC1=C[C@@H]2[C@@H]3Cc4ccc(OC)c(OCCCOc5c(OC)ccc6c5[C@@]57CCN(C)[C@@H](C6)[C@H]5C=C(OC)C(=O)C7)c4[C@]2(CCN3C)CC1=O | 41.1 | 15.2 | 1817.6 | Active | 3501.9 | 1667.8 | 13096.9 | inactive | 8303.2 | Active | 70 | inactive | 949.7 | inhibition [6]: Active; Activity [8]: Active; inhibition [15]: Active; inhibition [17]: Active; inhibition [19]: inactive; inhibition [21]: Active; inhibition [22]: inactive; Activity [23]: Active |
| CCCCCCCCC(=O)Oc1c(OC)ccc2c1[C@@]13CCN(C)[C@@H](C2)[C@H]1C=C(OC)C(=O)C3 | 58.2 | 24.1 | 2338.5 | Active | 4503.8 | 223.7 | 486.3 | Active | 9728.9 | Active | 30 | Active | 148.5 | inhibition [24]: Active; inhibition [25]: Active; inhibition [26]: Active; survival at 15 mg/kg [27]: 30%; inhibition [28]: Active; inhibition [29]: Active; inhibition [30]: Active; inhibition [31]: inactive |
